Experimental data reported in ChEMBL document CHEMBL1124705, “Renin inhibitors containing isosteric replacements of the amide bond connecting the P3 and P2 sites” (J Med Chem, 1990).

Tests used:
[1] = biological target: T1, Renin (Homo sapiens, UniProt P00797); assay: Inhibitory activity against human renin
T1 sequence (P00797 whole entry): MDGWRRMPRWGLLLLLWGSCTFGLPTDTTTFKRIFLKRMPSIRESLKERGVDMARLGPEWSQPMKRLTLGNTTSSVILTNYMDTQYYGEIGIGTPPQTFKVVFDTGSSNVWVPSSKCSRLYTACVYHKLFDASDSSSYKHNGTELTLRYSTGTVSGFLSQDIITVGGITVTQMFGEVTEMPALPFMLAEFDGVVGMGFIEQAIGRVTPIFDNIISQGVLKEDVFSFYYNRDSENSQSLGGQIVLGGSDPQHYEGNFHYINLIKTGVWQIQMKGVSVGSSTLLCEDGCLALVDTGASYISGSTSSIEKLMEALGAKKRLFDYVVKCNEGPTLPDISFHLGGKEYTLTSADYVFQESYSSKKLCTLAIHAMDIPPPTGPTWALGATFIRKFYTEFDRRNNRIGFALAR
Method in brief: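 It was incubated 2 h at 37 °C with compound added in DMSO. Angiotensin I generated, linear over this period, was corrected for endogenous AI and expressed as percent of DMSO control. IC50 was estimated from semilog plots of three or more concentrations.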

[2] = biological target: Renin (monkey); assay: The compound was tested in vitro for inhibitory activity against Renin in monkey plasma

| IC50 [2] [µM] | SMILES | IC50 [1] [µM] |
| --- | --- | --- |
| – | CC(C)C[C@H](CC(O)[C@H](CC1CCCCC1)NC(=O)OC(C)(C)C)C(=O)N[C@@H](CC(C)C)C(O)CC(=O)N[C@@H](CC(C)C)C(=O)NCc1ccccc1 (stereo not given in full) | 3.8 |
| – | CC(C)C[C@H](NC(=O)CC(O)[C@H](CC(C)C)NC(=O)[C@H](Cc1ccccc1)CC(O)[C@H](CC(C)C)NC(=O)OCc1ccccc1)C(=O)NCc1ccccc1 (stereo not given in full) | 8.4 |
| – | CC(C)C[C@H](NC(=O)CC(O)[C@H](CC(C)C)NC(=O)CCC(=O)[C@H](Cc1ccccc1)NC(=O)OC(C)(C)C)C(=O)NCc1ccccc1 (stereo not given in full) | 21 |
| – | CC(C)C[C@H](CC(O)[C@H](CC(C)C)NC(=O)OCc1ccccc1)C(=O)N[C@@H](CC(C)C)C(O)CC(=O)N[C@@H](CC(C)C)C(=O)NCc1ccccc1 (stereo not given in full) | 6.7 |
| – | CC(C)C[C@H](NC(=O)CC(O)[C@H](CC(C)C)NC(=O)CCC[C@H](Cc1ccccc1)NC(=O)OC(C)(C)C)C(=O)NCc1ccccc1 (stereo not given in full) | 23 |
| – | CC(C)C[C@H](NC(=O)C[C@@H](O)C(CC1CCCCC1)NC(=O)CC1OC1[C@H](Cc1ccccc1)NC(=O)OC(C)(C)C)C(=O)NCc1cccc(CN)c1 (stereo not given in full) | 0.32 |
| – | CC(C)C[C@H](NC(=O)C[C@@H](O)C(CC1CCCCC1)NC(=O)/C=C/C(O)[C@H](Cc1ccccc1)NC(=O)OC(C)(C)C)C(=O)NCc1ccccc1 (stereo not given in full) | 0.09 |
| 1.1 | CC(C)C[C@H](NC(=O)CC(O)[C@H](CC(C)C)NC(=O)CNC(=O)[C@H](Cc1ccccc1)NC(=O)OC(C)(C)C)C(=O)NCc1ccccc1 (stereo not given in full) | – |
| – | CC(C)C[C@H](NC(=O)CC(O)[C@H](CC(C)C)NC(=O)[C@H](Cc1c[nH]cn1)NC[C@H](Cc1ccccc1)NC(=O)OC(C)(C)C)C(=O)NCc1ccccc1 (stereo not given in full) | 3.8 |
| – | CC(C)C[C@H](NC(=O)CC(O)[C@H](CC(C)C)NC(=O)CC(O)C(O)[C@H](CC1CCCCC1)NC(=O)OC(C)(C)C)C(=O)NCc1ccccc1 (stereo not given in full) | 6.5 |
| – | CC(C)C[C@H](NC(=O)CC(O)[C@H](CC(C)C)NC(=O)CCC(O)[C@H](CC(C)C)NC(=O)OCc1ccccc1)C(=O)NCc1ccccc1 (stereo not given in full) | 4 |
| – | CC(C)C[C@H](NC(=O)CC(O)[C@H](CC(C)C)NC(=O)[C@H](Cc1cnc[nH]1)N(O)C[C@H](Cc1ccccc1)NC(=O)OC(C)(C)C)C(=O)NCc1ccccc1 (stereo not given in full) | 6.5 |
| – | CC(C)C[C@H](NC(=O)CC(O)[C@H](CC(C)C)NC(=O)[C@H](Cc1c[nH]cn1)CC(O)[C@H](Cc1ccccc1)NC(=O)OC(C)(C)C)C(=O)NCc1ccccc1 (stereo not given in full) | 0.78 |
| – | CC(C)CC(=O)N[C@@H](Cc1ccccc1)CS(=O)(=O)[C@@H](Cc1ccccc1)C(=O)N[C@@H](CC(C)C)C(O)CC(=O)N[C@@H](C)C(=O)N[C@@H](CC(C)C)C(O)CC(=O)NCc1ccccc1 (stereo not given in full) | 1.5 |
| – | CC(C)C[C@H](NC(=O)CC(O)[C@H](CC(C)C)NC(=O)[C@H](Cc1ccccc1)NC[C@H](Cc1ccccc1)NC(=O)OC(C)(C)C)C(=O)NCc1ccccc1 (stereo not given in full) | 4.2 |
| – | CC(C)C[C@H](NC(=O)CC(O)[C@H](CC(C)C)NC(=O)C/C=C/[C@H](Cc1ccccc1)NC(=O)OC(C)(C)C)C(=O)NCc1ccccc1 (stereo not given in full) | 7 |
| – | CC(C)C[C@H](NC(=O)C[C@@H](O)C(Cc1ccccc1)NC(=O)C/C=C/[C@H](Cc1ccccc1)NC(=O)OC(C)(C)C)C(=O)NCc1ccccc1 (stereo not given in full) | 9.2 |
| – | CC(C)C[C@H](NC(=O)CC(O)[C@H](CC(C)C)NC(=O)[C@H](Cc1ccccc1)N(O)C[C@H](Cc1ccccc1)NC(=O)OC(C)(C)C)C(=O)NCc1ccccc1 (stereo not given in full) | 18 |
| – | CC(C)C[C@H](NC(=O)CC(O)[C@H](CC(C)C)NC(=O)[C@H](Cc1ccccc1)[S+]([O-])C[C@H](Cc1ccccc1)NC(=O)OC(C)(C)C)C(=O)NCc1ccccc1 (stereo not given in full) | 5.4 |
| – | CC(C)C[C@H](NC(=O)C[C@@H](O)C(Cc1ccccc1)NC(=O)CC1OC1[C@H](Cc1ccccc1)NC(=O)OC(C)(C)C)C(=O)NCc1ccccc1 (stereo not given in full) | 4.4 |
| – | CC(C)CC(=O)N[C@@H](Cc1ccccc1)C1OC1CC(=O)N[C@@H](CC(C)C)C(O)CC(=O)N[C@@H](CC(C)C)C(=O)NCc1ccccc1 (stereo not given in full) | 29 |
| – | CC(C)C[C@H](NC(=O)CC(O)[C@H](CC(C)C)NC(=O)[C@H](Cc1cnc[nH]1)NC[C@H](CC1CCCCC1)NC(=O)OC(C)(C)C)C(=O)NCc1ccccc1 (stereo not given in full) | 10 |
| – | CC(C)CC(=O)N[C@H](CN[C@H](C(=O)N[C@@H](CC(C)C)C(O)CC(=O)N[C@@H](CC(C)C)C(=O)NCc1ccccc1)C(C)C)C(C)C (stereo not given in full) | 15 |

| IC50 [2] [µM] | SMILES | IC50 [1] [µM] |
| --- | --- | --- |
| – | CC(C)C[C@H](NC(=O)C[C@@H](O)C(CC1CCCCC1)NC(=O)CCC[C@H](Cc1ccccc1)NC(=O)OC(C)(C)C)C(=O)NCc1cccc(CN)c1 (stereo not given in full) | 0.63 |
| – | CC(C)C[C@H](NC(=O)CC(O)[C@H](CC(C)C)NC(=O)/C=C/C(O)[C@H](Cc1ccccc1)NC(=O)OC(C)(C)C)C(=O)NCc1ccccc1 (stereo not given in full) | 2.1 |
| – | CC(C)C[C@H](NC(=O)C[C@@H](O)C(CC1CCCCC1)NC(=O)CC1OC1[C@H](Cc1ccccc1)NC(=O)OC(C)(C)C)C(=O)NCc1ccccc1 (stereo not given in full) | 0.53 |
| – | CC(C)C[C@H](CC(=O)[C@H](CC1CCCCC1)NC(=O)OC(C)(C)C)C(=O)N[C@@H](CC(C)C)C(O)CC(=O)N[C@@H](CC(C)C)C(=O)NCc1ccccc1 (stereo not given in full) | 26 |
| – | CC(C)CC(=O)N[C@H](CSCC(=O)N[C@@H](CC(C)C)C(O)CC(=O)N[C@@H](CC(C)C)C(=O)NCc1ccccc1)Cc1ccccc1 (stereo not given in full) | 18 |
| – | CC(C)C[C@H](NC(=O)CC(O)[C@H](CC(C)C)NC(=O)C(O)C(O)C(O)[C@H](Cc1ccccc1)NC(=O)OC(C)(C)C)C(=O)NCc1ccccc1 (stereo not given in full) | 11 |
| – | CC(C)C[C@H](NC(=O)C[C@@H](O)C(CC1CCCCC1)NC(=O)[C@H](Cc1cnc[nH]1)NC[C@H](Cc1ccccc1)NC(=O)OC(C)(C)C)C(=O)NCc1ccccc1 (stereo not given in full) | 0.2 |
| – | CC(C)C[C@H](NC(=O)C[C@@H](O)C(CC1CCCCC1)NC(=O)CCC(O)[C@H](Cc1ccccc1)NC(=O)OC(C)(C)C)C(=O)NCc1ccccc1 (stereo not given in full) | 0.061 |
| – | CC(C)CC(=O)N[C@H](CS[C@@H](Cc1ccccc1)C(=O)N[C@@H](CC(C)C)C(O)CC(=O)N[C@@H](C)C(=O)N[C@@H](CC(C)C)C(O)CC(=O)NCc1ccccc1)Cc1ccccc1 (stereo not given in full) | 7.4 |
| – | CC(C)C[C@H](NC(=O)CC(O)[C@H](CC(C)C)NC(=O)CC(O)C(O)[C@H](Cc1ccccc1)NC(=O)OC(C)(C)C)C(=O)NCc1ccccc1 (stereo not given in full) | 1.4 |
| – | CC(C)CC(=O)N[C@H](/C=C/CC(=O)N[C@@H](CC(C)C)C(O)CC(=O)N[C@@H](CC(C)C)C(=O)NCc1ccccc1)Cc1ccccc1 (stereo not given in full) | 13 |
| – | CC(C)C[C@H](NC(=O)CC(O)[C@H](CC(C)C)NC(=O)C/C=C\[C@H](Cc1ccccc1)NC(=O)OC(C)(C)C)C(=O)NCc1ccccc1 (stereo not given in full) | > 100 |
| – | CC(C)CC(=O)N[C@@H](Cc1ccccc1)C[S+]([O-])[C@@H](Cc1ccccc1)C(=O)N[C@@H](CC(C)C)C(O)CC(=O)N[C@@H](C)C(=O)N[C@@H](CC(C)C)C(O)CC(=O)NCc1ccccc1 (stereo not given in full) | 2 |
| – | CC(C)C[C@H](NC(=O)C[C@@H](O)C(CC1CCCCC1)NC(=O)CCC(O)[C@H](Cc1ccccc1)NC(=O)OC(C)(C)C)C(=O)NCc1ccc(CN)cc1 (stereo not given in full) | 0.022 |
| – | CC(C)C[C@H](NC(=O)CC(O)[C@H](CC(C)C)NC(=O)[C@@H](CC(=O)[C@H](Cc1ccccc1)NC(=O)OCc1ccccc1)Cc1ccccc1)C(=O)NCc1ccccc1 (stereo not given in full) | 23 |
| – | CC(C)C[C@H](NC(=O)OCc1ccccc1)C(=O)C[C@@H](Cc1ccccc1)C(=O)N[C@@H](CC(C)C)C(O)CC(=O)N[C@@H](CC(C)C)C(=O)NCc1ccccc1 (stereo not given in full) | 11 |
| – | CC(C)C[C@H](NC(=O)CC(O)[C@H](CC(C)C)NC(=O)[C@H](Cc1ccccc1)CC(O)[C@H](Cc1ccccc1)NC(=O)OCc1ccccc1)C(=O)NCc1ccccc1 (stereo not given in full) | 3.7 |
| – | CC(C)C[C@H](NC(=O)C[C@@H](O)C(CC1CCCCC1)NC(=O)C/C=C/[C@H](Cc1ccccc1)NC(=O)OC(C)(C)C)C(=O)NCc1ccccc1 (stereo not given in full) | 1.3 |
| – | CC(C)C[C@H](NC(=O)C[C@@H](O)C(CC1CCCCC1)NC(=O)/C=C/C(O)[C@H](Cc1ccccc1)NC(=O)OC(C)(C)C)C(=O)NCc1ccc(CNC(=O)OCc2ccccc2)cc1 (stereo not given in full) | 0.47 |
| – | CC(C)C[C@H](NC(=O)[C@H](C)NC(=O)CC(O)[C@H](CC(C)C)NC(=O)[C@H](Cc1ccccc1)[S+]([O-])C[C@H](Cc1ccccc1)NC(=O)OC(C)(C)C)C(O)CC(=O)NCc1ccccc1 (stereo not given in full) | 5.6 |
| – | CC(C)C[C@H](NC(=O)CC(O)[C@H](CC(C)C)NC(=O)CC1OC1[C@H](Cc1ccccc1)NC(=O)OC(C)(C)C)C(=O)NCc1ccccc1 (stereo in doubt; 32) | 1.2 |
| – | CC(C)C[C@H](NC(=O)CC(O)[C@H](CC(C)C)NC(=O)CC1OC1[C@H](Cc1ccccc1)NC(=O)OC(C)(C)C)C(=O)NCc1ccccc1 (stereo in doubt; 37) | > 100 |
